The source made the active and inactive calls. The rule behind the calls is not given here.
Key:
[1] = tested on: HFF; experiment: Cytotoxicity against HFF assessed as inhibition of cell proliferation by MTS assay; assay type: cell-based, Homo sapiens
[2] = tested on: A-375; experiment: Cytotoxicity against human A-375 cells assessed as inhibition of cell proliferation measured after 48 hrs by MTS assay; assay type: functional, cell-based; conditions: A-375, 48 h
Outline: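 Cells were exposed to a dose range of inhibitor for 48 h, and viability was read by MTS assay in triplicate. GI50 was taken as the concentration giving 50% growth inhibition, averaged from three independent experiments. A375 was cultured in RPMI-1640 with Glutamax. A549 and NCI-H157 were kept in RPMI-1640, and MIA PaCa-2 and U87-MG in DMEM.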

[3] = tested on: MCF-10A; experiment: Cytotoxicity against human MCF-10A cells assessed as inhibition of cell proliferation by MTS assay; assay type: cell-based
[4] = Antiproliferative activity against human SB-590885-resistant MEL1617 cells assessed as reduction in cell viability measured after 48 hrs by MTS assay; assay type: functional, cell-based
Outline: (§1)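 Melanoma lines were grown in RPMI-1640 with Glutamax at 37 °C and 5% CO2. The resistant 451 Lu-R and MEL 1617-R sublines were maintained with 1 µM PLX4720. Cells were incubated with vehicle or inhibitor over a dose range, and viability was read by MTS assay in triplicate.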

[5] = Antiproliferative activity against human SB-590885-resistant 451Lu cells assessed as reduction in cell viability measured after 48 hrs by MTS assay; assay type: functional; outline: as §1
[6] = Antiproliferative activity against human SB-590885-sensitive 451Lu cells assessed as reduction in cell viability measured after 48 hrs by MTS assay; assay type: functional; outline: as §1
[7] = Antiproliferative activity against human SB-590885-sensitive MEL1617 cells assessed as reduction in cell viability measured after 48 hrs by MTS assay; assay type: functional, cell-based; conditions: MEL1617, 48 h; outline: as §1
[8] = molecular target: T1, Signal transducer and activator of transcription 3 (Homo sapiens, UniProt P40763); experiment: Inhibition of STAT3 in human SB-590885-resistant 451Lu cells assessed as reduction in STAT3 transcriptional activity measured after 12 hrs by Dual-luciferase reporter gene assay
Outline: (§2)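 Cells co-transfected with inducible STAT3-responsive firefly luciferase and constitutive Renilla luciferase constructs (40:1) using Lipofectamine 3000. After 48 h, dose series in DMSO vehicle applied for 12 h, followed by dual-luciferase readout. Firefly signal normalized to Renilla and compared with untreated cells. Run in triplicate; IC50 taken from dose–response curves.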

[9] = molecular target: T1, Signal transducer and activator of transcription 3; experiment: Inhibition of STAT3 in human SB-590885-sensitive 451Lu cells assessed as reduction in STAT3 transcriptional activity measured after 12 hrs by Dual-luciferase reporter gene assay; outline: as §2
[10] = tested on: A-375; experiment: Potentiation of compound II-induced cytotoxicity against human A375 cells assessed as compound II IC50 at 12.5 uM measured after 48 hrs by MTS assay (reference value: 16.2 +/- 1.6 uM); assay type: functional, cell-based; conditions: A-375, 48 h
[11] = molecular target: T1, Signal transducer and activator of transcription 3; experiment: Inhibition of STAT3 in human SB-590885-resistant 451Lu cells assessed as reduction in PAX3 expression measured after 12 hrs by Western blot analysis; conditions: dose 10-25 µM
Outline: (§3)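 451 Lu and MEL 1617 pairs, sensitive and resistant; resistant lines maintained in RPMI with 1 µM PLX4720. Treated with 10 and 25 µM for 12 h versus DMSO. Lysates (60 µg protein, 10% SDS-PAGE) immunoblotted for Ser727- and Tyr705-phospho-STAT3, total STAT3, total PAX3, with actin.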

[12] = molecular target: T1, Signal transducer and activator of transcription 3; experiment: Inhibition of STAT3 in human SB-590885-resistant MEL1617 cells assessed as reduction in PAX3 expression at 10 to 25 uM measured after 12 hrs by Western blot analysis; assay type: cell-based; conditions: dose 10-25 µM; outline: as §3
[13] = molecular target: T1, Signal transducer and activator of transcription 3; experiment: Inhibition of STAT3 in human SB-590885-sensitive 451Lu cells assessed as reduction in PAX3 expression measured after 12 hrs by Western blot analysis; conditions: dose 10-25 µM; outline: as §3
[14] = Drug metabolism in pH 7.4 phosphate buffer assessed as nitric oxide release at 100 uM measured after 48 hrs by Griess reagent based colorimetric method
Outline: (§4)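 Compound at 100 µM was held at room temperature in pH 7.4 phosphate buffer with 5 mM DTT and 2% DMSO for 2 or 48 h. Griess reagent was added, and after 30 min absorbance was read at 548 nm. NO release (mol NO/mol compound) was derived from a sodium nitrite calibration curve.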

[15] = molecular target: T1, Signal transducer and activator of transcription 3; experiment: Displacement of FAM-labeled 5-GpYLPQTV-NH2 from recombinant GST-tagged STAT3 (unknown origin) preincubated for 30 mins followed by FAM-labeled 5-GpYLPQTV-NH2 addition and measured after 30 mins by fluorescence assay; conditions: time 60.0 min
Outline: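 GST-STAT3 (2 µM) was bound to GST beads for 1 h at 4 °C in PBS with 0.1% β-mercaptoethanol, then washed. Bead slurry was incubated with compound dilutions (2.25% DMSO, duplicate) and FAM-GpYLPQTV-NH2 peptide. Resin was washed by vacuum filtration and fluorescence read at ex 485/em 535 nm. % displacement was set against the no-compound signal; two independent experiments.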

[16] = molecular target: T1, Signal transducer and activator of transcription 3; experiment: Inhibition of STAT3 phosphorylation at S727 residue in human SB-590885-sensitive 451Lu cells measured after 12 hrs by Western blot analysis; conditions: dose 10-25 µM; outline: as §3
[17] = molecular target: T1, Signal transducer and activator of transcription 3; experiment: Inhibition of STAT3 in human SB-590885-resistant MEL1617 cells assessed as reduction in STAT3 transcriptional activity measured after 12 hrs by Dual-luciferase reporter gene assay; assay type: cell-based; outline: as §2
[18] = molecular target: T1, Signal transducer and activator of transcription 3; experiment: Inhibition of STAT3 phosphorylation at Y705 residue in human SB-590885-resistant MEL1617 cells at 10 to 25 uM measured after 12 hrs by Western blot analysis; assay type: cell-based; conditions: dose 10-25 µM; outline: as §3
[19] = Drug metabolism in pH 7.4 phosphate buffer assessed as nitric oxide release at 100 uM measured after 2 hrs by Griess reagent based colorimetric method; outline: as §4
[20] = molecular target: T1, Signal transducer and activator of transcription 3; experiment: Inhibition of STAT3 phosphorylation at Y705 residue in human SB-590885-sensitive MEL1617 cells at 10 to 25 uM measured after 12 hrs by Western blot analysis; assay type: cell-based; conditions: dose 10-25 µM; outline: as §3
[21] = molecular target: T1, Signal transducer and activator of transcription 3; experiment: Inhibition of STAT3 phosphorylation at S727 residue in human SB-590885-sensitive MEL1617 cells at 10 to 25 uM measured after 12 hrs by Western blot analysis; assay type: cell-based; conditions: dose 10-25 µM; outline: as §3
[22] = molecular target: T1, Signal transducer and activator of transcription 3; experiment: Inhibition of STAT3 phosphorylation at Y705 residue in human SB-590885-sensitive 451Lu cells measured after 12 hrs by Western blot analysis; conditions: dose 10-25 µM; outline: as §3
[23] = molecular target: T1, Signal transducer and activator of transcription 3; experiment: Inhibition of STAT3 phosphorylation at Y705 residue in human SB-590885-resistant 451Lu cells measured after 12 hrs by Western blot analysis; conditions: dose 10-25 µM; outline: as §3
[24] = molecular target: T1, Signal transducer and activator of transcription 3; experiment: Inhibition of STAT3 in human SB-590885-sensitive MEL1617 cells assessed as reduction in STAT3 transcriptional activity measured after 12 hrs by Dual-luciferase reporter gene assay; assay type: cell-based; outline: as §2
[25] = molecular target: T1, Signal transducer and activator of transcription 3; experiment: Inhibition of STAT3 phosphorylation at S727 residue in human SB-590885-resistant 451Lu cells measured after 12 hrs by Western blot analysis; conditions: dose 10-25 µM; outline: as §3
[26] = molecular target: T1, Signal transducer and activator of transcription 3; experiment: Inhibition of STAT3 phosphorylation at S727 residue in human SB-590885-resistant MEL1617 cells at 10 to 25 uM measured after 12 hrs by Western blot analysis; assay type: cell-based; conditions: dose 10-25 µM; outline: as §3
[27] = molecular target: T1, Signal transducer and activator of transcription 3; experiment: Inhibition of STAT3 in human SB-590885-sensitive MEL1617 cells assessed as reduction in PAX3 expression at 10 to 25 uM measured after 12 hrs by Western blot analysis; assay type: cell-based; conditions: dose 10-25 µM; outline: as §3

T1 sequence (P40763 whole entry): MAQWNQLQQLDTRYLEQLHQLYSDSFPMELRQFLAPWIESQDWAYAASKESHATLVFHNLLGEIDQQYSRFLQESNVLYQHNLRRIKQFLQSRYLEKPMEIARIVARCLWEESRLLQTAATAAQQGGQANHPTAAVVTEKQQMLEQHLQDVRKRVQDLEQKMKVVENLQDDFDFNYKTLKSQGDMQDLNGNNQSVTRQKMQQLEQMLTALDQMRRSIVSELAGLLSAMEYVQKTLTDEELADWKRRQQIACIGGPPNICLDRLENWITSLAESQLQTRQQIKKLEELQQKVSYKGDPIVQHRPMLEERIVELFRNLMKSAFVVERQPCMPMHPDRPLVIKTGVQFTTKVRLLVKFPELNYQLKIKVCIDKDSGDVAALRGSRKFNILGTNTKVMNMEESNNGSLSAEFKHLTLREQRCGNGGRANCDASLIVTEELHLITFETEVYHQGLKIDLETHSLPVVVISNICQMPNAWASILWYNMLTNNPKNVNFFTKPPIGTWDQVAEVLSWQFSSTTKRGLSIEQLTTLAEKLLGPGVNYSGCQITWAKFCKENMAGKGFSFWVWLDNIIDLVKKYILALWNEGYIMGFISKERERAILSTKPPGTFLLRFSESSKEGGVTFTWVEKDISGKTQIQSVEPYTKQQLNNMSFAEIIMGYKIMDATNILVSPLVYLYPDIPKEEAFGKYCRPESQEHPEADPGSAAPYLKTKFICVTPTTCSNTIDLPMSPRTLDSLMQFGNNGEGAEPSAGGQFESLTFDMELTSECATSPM

O=C(Nc1nnc(-c2ccco2)o1)c1cc(-c2ccccc2)nc2ccccc12
IC50 ([1]; Homo sapiens, HFF, read-out: IC50): 72.2 µM
IC50 [2]: 16.2 µM
IC50 ([3]; Homo sapiens, MCF-10A, read-out: IC50): 33.4 µM

CCCS(=O)(=O)Nc1ccc(F)c(C(=O)c2c[nH]c3ncc(Cl)cc23)c1F [PLX-4720]
IC50 ([4]; mel1617): Not Active
IC50 ([5]; 451lu): Not Active
IC50 [6]: 0.062 µM
IC50 [7]: 0.084 µM

COc1ccc2nc(-c3ccc(Cl)cc3)cc(-c3nnc(SCC(=O)Nc4ccc(/C(C)=N\O)cc4)n3-c3ccccc3)c2c1
IC50 ([4]; Homo sapiens, MEL1617, 48 h, read-out: IC50): > 50 µM
IC50 [8]: 40.5 µM
IC50 [9]: 54 µM
IC50 ([5]; Homo sapiens, 451Lu, 48 h, read-out: IC50): > 50 µM
IC50 [10]: 6.8 µM
inhibition [11]: inactive
inhibition [12]: inactive
inhibition [13]: inactive
Drug metabolism [14]: 30%
IC50 [6]: > 50 µM
inhibition [15]: inactive
inhibition [16]: inactive
IC50 [17]: 35.2 µM
IC50 [7]: > 50 µM
inhibition [18]: inactive
Drug metabolism [19]: 15%
inhibition [20]: inactive
inhibition [21]: inactive
inhibition [22]: inactive
IC50 ([1]; hff): Not Active
inhibition [23]: inactive
IC50 [24]: 75 µM
inhibition [25]: inactive
IC50 [2]: > 100 µM
inhibition [26]: inactive
inhibition [27]: inactive
IC50 ([3]; mcf-10a): Not Active

Reference: ChEMBL document CHEMBL4715843, “NO-releasing STAT3 inhibitors suppress BRAF-mutant melanoma growth” (Eur J Med Chem, 2020)
